# Bioassay records (PubChem)
# Compounds with a hit are over-represented: about 2.5% of the library has one in this group of screens.
# Tb MetRS inh = blocks T. brucei methionyl-tRNA synthetase activity; purified T. brucei MetRS, ATP depletion, Kinase-Glo luminescence; inhibition, % at 11.9 µM; 0.4% of 360,000 active; AID 624268;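 active means inhibition above a per-plate cutoff of the control wells' mean inhibition plus 3 SD, cut at about 5.5% in these data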;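 further: 0% = DMSO wells median and 100% = median of wells with control inhibitor compound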
#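 Material: T. brucei methionyl-tRNA synthetase, purified; reagent: substrates ATP, L-methionine and bulk Escherichia coli tRNA; dosing: 11.9 µM single point; timing: 15 min plus 2 h at 25 °C; detection: luminescence of leftover ATP; evaluation: % inhibition; control set: DMSO-only wells as low control; replicates: singlicate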
# NALP3 yeast inh = inhibitors of NALP3 inflammasome in yeast | inhibition, % at 10 µM | 0.39% of 330,000 active | Yeast reconstituted NLRP3/ASC/caspase-1, beta-gal luminescence, 24 h;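 active means inhibition of 50% or more; inactive means inhibition below 50%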;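 further: plate controls were induced DMSO wells for no effect and uninduced yeast grown without galactose for full effect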
# MC4R ag barr = activates human MC4R beta-arrestin recruitment | U2OS MC4R beta-arrestin complementation, luminescence; percent of melanotan II response, DMSO zero | activation, % at 8.9 µM | 0.98% of 360,000 active;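 active means activation above a per-plate cutoff, the mean activation of sample wells on that plate plus 3 SD, cut at about 8% in these data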
# Target sequence (P32245 whole entry, looked up): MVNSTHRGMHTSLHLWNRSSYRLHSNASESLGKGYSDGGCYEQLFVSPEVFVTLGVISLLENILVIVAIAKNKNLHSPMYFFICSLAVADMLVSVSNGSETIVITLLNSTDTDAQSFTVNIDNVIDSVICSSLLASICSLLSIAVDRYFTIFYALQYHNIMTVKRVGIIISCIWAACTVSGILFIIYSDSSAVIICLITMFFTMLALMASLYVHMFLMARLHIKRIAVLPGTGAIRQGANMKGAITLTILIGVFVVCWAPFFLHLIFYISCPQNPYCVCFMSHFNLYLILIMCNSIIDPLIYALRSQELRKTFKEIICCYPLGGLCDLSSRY
# MC4R antag cAMP = antagonists of human melanocortin 4 receptor (MC4R); P32245; MC4R-expressing cells, MTII-stimulated cAMP, LANCE TR-FRET; inhibition, % at 6.5 µM; 0.48% of 360,000 active; AID 540295;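 active means inhibition above its plate's cutoff, the mean of tested wells on that plate plus 3 SD, cut at about 29% in these data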;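 further: 0% = Melanotan II alone and 100% = Melanotan II plus saturating MCL0020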
#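 Assay system: U2OS cells stably expressing human melanocortin 4 receptor (MC4R) / Dosing: 6.5 µM / Timing: compound 30 min, challenge 1 h, detection 1 h / Measured by: Eu-cAMP/anti-cAMP TR-FRET, emission 671 nm / Replicates: singlicate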
# A1 inh = inhibitors of the anti-apoptotic protein A1, read as caspase activation | AID 2462 | 0.066% of 330,000 active | caspase activation, % (test concentration not listed) | MEF A1-2A-BIM cells, Caspase-Glo 3/7 luminescence, 3 h; percent of clofoctol response, vehicle zero;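 active means over half of replicate activation scores above 10%, or exactly half above 10 with the replicate mean above 10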
# NALP1 inh = NALP1 inhibition. S. cerevisiae NALP1/ASC/caspase-1 growth, X-gal OD620, 72 h. 0.61% of 280,000 active. inhibition, % at 10 µM. AID 2071; in the data active means inhibition mostly above about 24%, no sharp cut-off; inactive means mostly below about 32%
# * marks the source's active call; other numbers are inactive results; ? = inconclusive; . = no result shown.
SMILES,Tb MetRS inh,NALP3 yeast inh,MC4R ag barr,MC4R antag cAMP,A1 inh,NALP1 inh
Cc1c(NC(=O)C(C)Sc2n[nH]c(N)n2)c(=O)n(-c2ccccc2)n1C (centres undefined),-1.4,0.2,-1.6,-2.0,0.0,38.4*
O=C(CCN1C(=O)c2ccccc2S1(=O)=O)Nc1ccccc1,-0.7,-0.3,-2.2,-5.3,0.2,-3.9
Cc1ccc(S(=O)(=O)N2CCN(C(=O)c3sccc3-c3ccccc3)CC2)cc1,-0.2,9.3,-1.3,3.7,-1.9,15.5
CCCCn1c(=S)[nH]c2ccc(N3CCOCC3)cc2c1=O,.,-17.1,.,.,0.1,-1.3
O=C(CCCOc1ccc(Cl)cc1Cl)Nc1ncccn1,0.8,14.5,-0.8,5.1,?,9.7
O=C1NC2=C(C(=O)CCC2)C(c2cccc([N+](=O)[O-])c2)N1 (centres undefined),-0.4,13.5,0.0,-2.7,.,16.6
CCCN(CC1CC1)C(=S)Nc1ccc(Oc2ccccc2)cc1,-0.5,23.4,-1.4,7.9,1.0,61.2*
O=c1[nH]cc(F)c(=O)[nH]1,-1.2,.,-0.7,1.6,1.1,115.5*
O=C(Nc1cccc(F)c1)N1CC=C(c2ccc(Cl)cc2)CC1,-0.1,17.0,-2.1,-2.0,0.0,39.0*
C=C(C)C(O)CC/C(C)=C/Cc1c(O)ccc(C(=O)/C=C/c2ccc(O)cc2)c1O (centres undefined),-2.4,26.9,9.6*,11.1,.,.
COc1cc(N2CCCC2)c(OC)cc1/C=C(/C#N)c1cccc(F)c1,-1.1,.,0.8,2.8,-0.7,43.8*
Oc1c(Cl)cc(Cl)cc1/C=N/c1nccs1,0.8,6.4,0.0,1.5,0.3,25.7
CNc1cncc(-c2cccc(C(=O)NC3CC3)c2)n1,0.2,.,0.2,-1.8,.,.
O=C(/C=C/c1cccc([N+](=O)[O-])c1)c1ccc2c(c1)OCCO2,-0.2,13.6,-2.1,-2.1,-0.1,40.3*
COc1ccccc1NC(=O)c1cc2cc(Br)ccc2oc1=N,-1.5,23.1,8.3*,-6.3,2.0,5.0
Cc1c2cnn(CC(=O)Nc3c(F)c(F)cc(F)c3F)c(=O)c2c(C)n1Cc1ccccc1F,-0.1,14.1,25.1*,22.0,0.2,0.2
COc1ccc(C2C(=O)c3ccccc3C2=O)cc1,0.0,2.1,-1.0,17.0,-8.9,17.5
O=C(Nc1ccc(Br)c(C(F)(F)F)c1)c1ccc(C(F)(F)F)cc1,0.5,1.2,8.5*,17.2,-0.3,.
COc1ccc(C(O)c2ncc(-c3cccc(OCc4ccccc4)c3)[nH]2)cc1F (centres undefined),0.1,.,3.4,3.0,.,.
COc1cccc(-c2cnc(C(O)c3ccc(F)cc3C)[nH]2)c1 (centres undefined),0.5,.,-0.6,12.5,.,.
CC1(c2nnnn2Cc2ccccc2)CCC(=O)N1Cc1ccc(F)cc1 (centres undefined),-1.0,.,.,.,.,.
CC(=O)c1nn(-c2cccc(Br)c2)cc1C(=O)c1ccccc1,-0.8,14.2,9.4*,1.3,0.1,13.7
CCCCNC(=O)c1c(O)c2cccc3c2n(c1=O)CCC3,-1.6,3.5,-1.7,6.2,1.0,-0.2
COc1ccc(CNC(=O)c2cc3c(C)nc4ccccc4c3o2)c(OC)c1,-1.1,26.1,8.6*,5.5,-1.2,-8.9
CN1CCc2c(n(CC(O)CNCc3ccccc3)c3ccccc23)C1=O (centres undefined),-0.4,7.4,-0.7,14.0,0.3,10.5
SMILES,Tb MetRS inh,NALP3 yeast inh,MC4R ag barr,MC4R antag cAMP,A1 inh,NALP1 inh
CCOC(=O)c1c(C)n(C)c2ccc(OC)c([N+](=O)[O-])c12,-0.4,17.0,2.0,6.9,1.0,22.1*
CC(C)Oc1ccc(C(=O)Nc2cc(S(=O)(=O)N3CCOCC3)ccc2N2CCOCC2)cc1,-0.3,18.4,-4.2,9.4,.,.
O=C(NCc1ccccc1Cl)c1cccc2c1C(=O)c1ccc(-c3ccc(OC(F)(F)F)cc3)cc1S2(=O)=O,-0.1,2.5,1.8,3.0,10.4*,.
C#CCOCCOCCOCCNc1nc(N2CCN(C(=O)CCCCCCCCCCNC(=O)[C@H](CCCCN)n3cc(C[C@@H](C)CC)nn3)CC2)nc(N2CCN(C(=O)CCCCCCCCCCNC(=O)[C@H](CCCN=C(N)N)n3cc(C[C@@H](C)CC)nn3)CC2)n1,-0.2,10.5,-2.1,83.1*,-0.7,.
C#CCOCCOCCOCCNc1nc(N2CCN(C(=O)CCCCCCCCCCNC(=O)[C@H](CCCCN)n3cc(C[C@@H](C)CC)nn3)CC2)nc(N2CCN(C(=O)CCCCCCCCCCNC(=O)[C@@H]([C@H](C)O)n3cc(C)nn3)CC2)n1,-0.4,25.1,-0.6,43.9*,-0.4,.
Cc1ccc2cc3cc(C(=O)NCCCN4CCc5ccccc5C4)oc3nc2c1,-0.3,2.3,-1.1,3.2,-0.4,46.3*
COc1ccccc1NC(=O)OC(C)c1ccc(Cl)cc1 (centres undefined),-0.6,19.9,1.5,0.3,-0.2,27.4
O=C(N/N=C/c1cccc(Oc2ccccc2)c1)c1ccccc1Br,0.2,18.5,1.2,9.9,0.3,32.4*
N#CCOC(=O)[C@H](Cc1c[nH]c2ccccc12)NS(=O)(=O)c1ccc(Cl)cc1,0.7,-3.1,1.1,33.7*,-0.7,1.5
O=[N+]([O-])c1cc(Cl)ccc1Sc1cccc2cccnc12,0.7,24.1,8.8*,4.7,-0.3,11.2
O=C(CSc1nc2ccccc2s1)Nn1cnnc1,-0.7,-12.3,-1.7,-2.1,0.2,24.2*
CCN(CC(=O)Nc1ccc(OC)cc1)C(=O)c1ccc(N2C(=O)CCC2=O)cc1,-0.4,5.9,0.8,-1.0,0.1,.
CC(=O)Nc1ccc(S(=O)(=O)N2CCN=C2SCc2ccc(F)cc2)cc1,0.2,5.8,-1.6,0.2,-1.0,7.0
Cc1ccc(C(=O)OC(C(=O)Nc2ccc(Cl)cc2C(F)(F)F)c2ccccc2)cc1 (centres undefined),0.1,15.0,9.5*,5.6,1.0,30.1
CC1CCCCC1NC(=O)CSc1nnc(C(F)(F)F)n1C (centres undefined),-0.3,.,-2.9,3.0,.,.
CCOc1ccc(Cn2nnc(C(=O)Nc3cc(C)cc(C)c3)c2N)cc1,-1.8,7.4,9.4*,-9.3,0.3,20.4
N#Cc1ccccc1OCCCN1CCC(Cc2ccccc2)CC1,-0.4,34.2,-0.7,9.5,-0.3,.
O=C(NCC1CCCO1)c1ccc(-c2ccccc2Cl)o1 (centres undefined),-0.5,27.6,-3.8,-1.6,0.2,.
CCOc1ccc(N2C(=O)CC(N3CCOCC3)C2=O)cc1 (centres undefined),-1.2,-8.1,-0.1,10.4,0.2,26.6
